CHOP inhibitor = inhibitors of CHOP induction in ER stress response; CHO-K1 CHOP-promoter luciferase, tunicamycin-induced, 15-18 h; inhibition, % at 10 µM; 220,000 compounds, 3.8% hits;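 active means compounds that reduced the stress-induced luciferase reporter signal by more than about 70% of percent inhibition, limit read from the data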;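 further: 0% = tunicamycin plus vehicle and 100% = wells without tunicamycin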
TbMetRS inhib = blocks T. brucei methionyl-tRNA synthetase activity | 360,000 compounds, 0.4% hits | inhibition, % at 11.9 µM | purified T. brucei MetRS, ATP depletion, Kinase-Glo luminescence;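 active means inhibition above a per-plate cutoff of the control wells' mean inhibition plus 3 SD, cut at about 5.5% in these data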;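 further: 0% = DMSO wells median and 100% = median of wells with control inhibitor compound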
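Material: parasite MetRS enzyme / Replication: singlicate, one well per compound / Signal: luminescence of leftover ATP / Schedule: 2 h aminoacylation at 25 °C after 15 min preincubation / Medium: HEPES-MgCl2-KCl buffer plus DTT, spermine, BSA, pyrophosphatase / Doses: 11.9 µM single point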
WT yeast gro inh = growth inhibition of WT yeast, mitochondrial fusion screen. mitochondrial fusion phenotypic screen, WT strain. inhibition, % at 10 µM. 190,000 compounds, 2.1% hits; in the data active means inhibition above about 58%; tested in S. cerevisiae
EBV gp42 inh = EBV gp42 inhibition. Q1HVG2. Fluorescence polarization binding assay, mP read-out. inhibition, % (tested at 21.74 µM). 220,000 compounds, 0.42% hits. AID 1085; in the data active means inhibition above about 50%
Target sequence (Q1HVG2 whole entry, looked up): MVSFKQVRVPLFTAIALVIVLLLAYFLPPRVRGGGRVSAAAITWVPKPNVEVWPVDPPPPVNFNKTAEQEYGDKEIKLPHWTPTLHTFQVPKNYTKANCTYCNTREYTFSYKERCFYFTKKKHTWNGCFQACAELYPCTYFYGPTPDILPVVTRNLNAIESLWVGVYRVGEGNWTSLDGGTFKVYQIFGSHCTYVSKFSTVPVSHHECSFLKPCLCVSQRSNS
NR3A LBD binder = modulators (binders) of human NR3A ligand-binding domain; 340,000 compounds, 2.5% hits; NR3A LBD differential scanning fluorimetry, Tm shift; 0% = protein alone, 100% = glycine-bound protein; AID 1259313; Tm shift relative to glycine control, % at 25 µM;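 active means melting temperature shift of at least 10% of the positive control shift, at one fixed dose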
MPTP inh = permeability transition pore inhibition; isolated mouse mitochondria, Ca2+ swelling absorbance, 30 min; inhibition, % at 10 µM; 360,000 compounds, 1.4% hits;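 active means inhibition of 50% or more, scaled per plate between neutral and stimulator controls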;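 further: 0% = DMSO wells given calcium and 100% = 1 mM EGTA wells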
MPTP counter = membrane potential counter-screen of mitochondrial pore inhibitors; inhibition, % at 10 µM; 5,000 compounds, 78% hits; isolated mitochondria, Rhodamine 123 fluorescence; shares compounds with MPTP inh; in the data active means inhibition above about 22%;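 further: 0% = DMSO vehicle and 100% = positive control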
MPTP abs DR = MPTP inhibition, dose response swelling confirmation. 780 compounds, 58% hits. IC50, µM. isolated mitochondria swelling, absorbance. shares compounds with MPTP inh; in the data active means IC50 below about 20 µM
MPTP counter DR = counter-screen for mitochondrial permeability transition pore inhibitors, dose response; IC50, µM; shares compounds with MPTP inh; AID 651564; 780 compounds, 49% hits; isolated mitochondria counterscreen, fluorescence read-out; in the data active means IC50 below about 80 µM
* = called active by the depositor; i = inactive; x = not tested or not shown; ! = not active in a repeat. Hits are enriched below; roughly 6.4% of the tested compounds scored in any of these assays.

SMILES | CHOP inhibitor | TbMetRS inhib | WT yeast gro inh | EBV gp42 inh | NR3A LBD binder | MPTP inh | MPTP counter | others
Cn1cc(C(=O)N2CCc3ccccc3C2)c(=O)c2cc(S(=O)(=O)N3CCOCC3)ccc21 | -4 | 0 | 8 | -6 | 2 | -1 | x
COc1cc(/C=N/NC(=O)c2nnn(-c3nonc3N)c2-c2cccs2)ccc1O | x | 0 | x | x | 4 | 0 | x
O=C(NCCS(=O)(=O)N1CCN(c2ccccc2)CC1)C12CC3CC(CC(C3)C1)C2 | x | 0 | x | x | x | 0 | x
Cc1ccc(/C=N/N(C)C2=NS(=O)(=O)c3ccccc32)o1 | -5 | x | -16 | 13 | x | x | x
O=C(NC(=S)Nc1ccc(Cl)cc1)c1ccccc1 | -15 | -1 | x | -13 | 1 | 0 | x
Cc1ccc(S(=O)(=O)N2C[C@H]3C(=O)C[C@@H](c4cccc(Cl)c4)N(S(=O)(=O)c4ccc(C)cc4)[C@H]3C[C@H]2c2ccc(Cl)cc2)cc1 | x | 1 | x | x | x | -2 | x
Cc1cc(C(=O)CSc2nc3ccccc3c(=O)[nH]2)c(C)n1CC1CCCO1 (stereo not drawn) | 44 | 0 | -3 | 0 | -1 | 81* | 75*
Cc1ccc(NC(=O)CSc2nccn2C)cc1S(=O)(=O)N1CCOCC1 | 25 | 0 | -26 | 0 | 1 | -1 | x
COc1ccc(NS(=O)(=O)c2ccc(C(=O)N3CCCCCC3)cc2)cc1 | x | 0 | x | x | -9 | 54* | 57*
COc1ccc(/C=N/NC(=O)CCN2CCN(c3ccccc3)CC2)c(OC)c1OC | 5 | -1 | -9 | 4 | 0 | 0 | x
CC(=O)Nc1ccc(SCC(=O)O)cc1 | 15 | -1 | -3 | 1 | 0 | -2 | x
COc1ccc(C(=O)C2CCCN(Cc3cccn3-c3ccc(Cl)cn3)C2)c(OC)c1 (stereo not drawn) | 21 | 0 | 44 | 7 | -2 | 76* | 99*
CN(/N=C/c1cc([N+](=O)[O-])ccc1O)c1ccccc1 | -2 | 1 | -5 | -17 | -6 | 57* | 66*
N=c1oc2ccccc2cc1C(=O)Nc1ccccc1 | x | 0 | x | x | -3 | 2 | x
CC(C)(C)C(=O)NC(=S)NNC(=O)c1sc2ccccc2c1Cl | 110* | 0 | 75* | 13 | -5 | 61* | 21*
CCN1/C(=C/c2ccc3cc(C)ccc3[n+]2CC)Sc2cc(C)c(C)cc21 | 60 | 0 | 92* | -39 | -1 | 106* | 93*
Cc1ccccc1CSCCNC(=O)c1ccccc1 | -14 | 0 | 7 | 4 | -11 | 2 | x
Cc1ccc(C(NC(=O)C2CCCCC2)c2c(O)ccc3ccccc23)cc1 (stereo not drawn) | 63 | 0 | -4 | 60* | 4 | 99* | 80*
CC(c1nc2scc(-c3ccccc3)c2c(=O)[nH]1)N1CCN(CC(=O)NC2CC2)CC1 (stereo not drawn) | x | -1 | x | x | -2 | 0 | x
Cc1cccc(NC(=O)CN2C(=O)c3ccccc3S2(=O)=O)n1 | x | 0 | x | x | 0 | -1 | x
COc1ccc(S(=O)(=O)N2CCC(C(=O)NCC3CCCO3)CC2)cc1Cl (stereo not drawn) | x | 0 | x | x | -5 | 0 | x
O=C(CCN1C(=O)/C(=C/c2ccc(Cl)cc2)SC1=S)NCCCn1ccnc1 | x | 0 | x | x | 5 | 60* | 72*
Cc1cc(C)c(NC(=S)NC(NC(=O)c2ccccc2)C(Cl)(Cl)Cl)c(C)c1 (stereo not drawn) | 69 | -1 | 22 | -1 | 6 | 76* | 84*
Nc1nc2ccc(Cl)cc2cc1C(=O)NCCc1ccc(Cl)cc1Cl | x | 0 | x | x | x | 14 | x
CCN(CC(=O)Nc1cccc(OC)c1)c1ncnc2sc(C)c(C)c12 | 59 | 0 | -5 | -2 | 8 | 72* | 68*
SMILES | CHOP inhibitor | TbMetRS inhib | WT yeast gro inh | EBV gp42 inh | NR3A LBD binder | MPTP inh | MPTP counter | others
CC(NCC(O)COc1ccc(Br)cc1)c1ccccc1 (stereo not drawn) | x | -1 | x | x | 1 | 81* | -8 | MPTP abs DR=5.5*;MPTP counter DR=>80
NC1=NC[C@H](Cc2ccccc2)N1CCCCC1CCCCC1 | 31 | 0 | x | 10 | -11 | 82* | 48*
COc1ccc(C2CC(C(C)(C)C)=NN2c2ccc(S(N)(=O)=O)cc2)cc1 (stereo not drawn) | x | -1 | x | x | -5 | 3 | x
CC1(C)Cc2cccc(Oc3ccc(S(=O)(=O)N4CCCCC4)cn3)c2O1 | -3 | 0 | -4 | -17 | 0 | -1 | x
CCCCOc1ccc(-c2nc(-c3cccnc3)no2)cc1 | -2 | -1 | 12 | -12 | 2 | 64* | 1 | MPTP abs DR=14*;MPTP counter DR=14*
COc1ccccc1NC(=S)N(Cc1ccc(C)cc1)Cc1ccccn1 | -8 | 0 | -7 | -7 | 0 | 0 | x
CN(CC(=O)Nc1ccccc1Cl)C(=O)CCSc1ccc(F)cc1 | x | 0 | x | x | 1 | -3 | x
COc1cccc(CNc2nc(NCC3CC3)nc3ccsc23)c1OC | x | 0 | x | x | x | 4 | x
O=C(NCC1CCCO1)C1CC(c2ccccc2Cl)=NO1 (stereo not drawn) | 1 | 0 | 4 | -12 | -1 | -2 | x
CC(=O)c1c(C)[nH]c(C(=O)OCc2ccccc2F)c1C | -2 | 0 | 0 | 10 | 0 | 8 | x
O=C(CN1c2ccccc2Sc2ccccc21)NNC(=O)Nc1ccc(Cl)c(Cl)c1 | 20 | 0 | x | -2 | 16* | 52* | 22*
O=C(Nc1cc(Oc2ccccc2)cc([N+](=O)[O-])c1)C12CC3CC(C1)CC(n1cnc(Cl)n1)(C3)C2 | 27 | -1 | -8 | -5 | -4 | 82* | 59*
CCOC(=O)C1CCN(c2ncnc3c2cnn3-c2ccc(Cl)cc2)CC1 | 58 | -2 | 1 | -4 | 0 | -2 | x
Cc1ccc(S(=O)(=O)N2CCN(C(=O)CCNC(=O)c3ccccc3Cl)CC2)cc1 | x | 0 | x | x | 1 | 1 | x
CC(C)C[C@H](N)c1cn([C@@H](Cc2cc3ccccc3[nH]2)C(=O)N2CCNCC2)nn1 | 14 | 0 | 1 | -9 | 2 | 92* | -12 | MPTP abs DR=4.9*;MPTP counter DR=>80
CC(=O)c1cccc(NC(=O)Nc2ccc3c(c2)N(C)C(=O)CS3)c1 | 32 | 0 | 2 | 2 | -11 | 90* | 76*
CCCC(=O)N1CCN(c2ccc(NC(=S)NC(=O)c3cccc(C)c3)cc2)CC1 | 60 | 0 | 32 | -14 | -1 | 77* | 56*
O=C(Nc1ccccc1)c1ccc(S(=O)(=O)NCc2ccco2)cc1 | 24 | 0 | 0 | -19 | -2 | 2 | x
C=CCn1c(COc2ccccc2F)nnc1SCC(=O)Nc1cc(C)on1 | -6 | 0 | 5 | -8 | -2 | 1 | x
S=C(Nc1ccc(Br)cc1)NC1CCCC1 | 5 | 0 | 44 | -12 | -3 | 95* | 97*
Cc1ccc(NC(=S)NNC(=S)Nc2cccc(C(F)(F)F)c2)cc1 | 61 | 0 | x | -24 | 34* | 73* | 53*
O=C(NCCOc1ccccc1)c1cc(C(=O)NCCOc2ccccc2)cc([N+](=O)[O-])c1 | 40 | 0 | 9 | 6 | -13 | 56* | 93*
CCN1CCN(Cc2ccc(NC(=O)c3ccc(C)c(NC(=O)C(=O)c4c[nH]c5ccccc45)c3)cc2C(F)(F)F)CC1 | 92* | 1 | x | -24 | 3 | 94*! | -12

Bioassay records: PubChem BioAssay, several laboratories
